Experimental data published in ChEMBL document CHEMBL1130204, “3 alpha-Hydroxy-3 beta-(phenylethynyl)-5 beta-pregnan-20-ones: synthesis and pharmacological activity of neuroactive steroids with high affinity for GABAA receptors” (J Med Chem, 1997).
pEC50, pIC50: −log10 of the molar value.

Columns and labels:
[1] = target: GABA-A receptor; anion channel; experiment: In vitro inhibition of [35S]TBPS binding to gamma-aminobutyric-acid A receptor in rat brain cortical membranes in the presence of 5 uM GABA.; type: cell membranes, Membrane
Summary of the method: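 Rat cortical P2 membranes, washed in 200 mM NaCl/50 mM Na-K phosphate pH 7.4, incubated 90 min at room temperature with 2 nM [35S]TBPS, 5 µM GABA and test drug in DMSO (final 0.5%). Nonspecific binding taken with 2 µM unlabeled TBPS. Filtration, then scintillation counting. Partial vs full and one- vs two-component models chosen by F-test.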

Mus musculus = experiment: Percent of animals (n=8) not exhibiting PTZ-induced ( Pentylentetrazol protection) seizures 10 min following a 10 mg/kg ip dose of steroid.; type: functional; settings: route intraperitoneal
Summary of the method: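 Male NSA mice (15-20 g), n = 8. […] Mice watched 30 min for clonic seizure (forelimb clonus ≥3 s). Read-out is the percent of mice protected.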

Rattus norvegicus = organism: Rattus norvegicus; experiment: The maximum inhibitory potency was calculated by fitting [35S]TBPS inhibition data to a sigmoid function (rat brain cortical P2 membranes); type: functional
Summary of the method: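 Rat cortical P2 membranes washed in 200 mM NaCl/50 mM Na-K phosphate pH 7.4, incubated 90 min at room temperature with 2 nM [35S]TBPS, 5 µM GABA and test drug in DMSO (final 0.5%). Nonspecific binding defined with 2 µM unlabeled TBPS. Filtration, scintillation counting. Fits to one- or two-component, full or partial inhibition models chosen by F-test; IC50 and Imax as mean ± SEM of individual experiments.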

[2] = Slope value was determined
[3] = target: GABA-A receptor; alpha-1/beta-2/gamma-2 (Homo sapiens) (UniProt P14867+P47870+P18507); experiment: Efficacy as fractional response (FR) relative to GABA maximum current elicited in the Xenopus oocytes; type: functional, cell-based; settings: Oocyte
Summary of the method: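 Xenopus oocytes expressing α1β2γ2L GABAA receptors (~1 ng each cRNA), two-electrode voltage clamp at -70 mV in frog Ringer's pH 7.4. GABA set to give ~5% of maximal current (1 mM GABA). Steroid co-applied with 0.3% DMSO. Response taken as potentiation plus any direct current, expressed as a fraction of GABA maximum, fit to a four-parameter logistic.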

[4] = target: T1, GABA-A receptor; alpha-1/beta-2/gamma-2 (Homo sapiens, UniProt P14867+P18507+P47870); experiment: Steroid potentiation of 5% GABA responses in Xenopus oocytes expressing human alpha-1-beta-2-gamma-2L subunits of GABA-A receptor; type: functional, cell-based, Oocyte
T1 sequence (P14867 whole entry): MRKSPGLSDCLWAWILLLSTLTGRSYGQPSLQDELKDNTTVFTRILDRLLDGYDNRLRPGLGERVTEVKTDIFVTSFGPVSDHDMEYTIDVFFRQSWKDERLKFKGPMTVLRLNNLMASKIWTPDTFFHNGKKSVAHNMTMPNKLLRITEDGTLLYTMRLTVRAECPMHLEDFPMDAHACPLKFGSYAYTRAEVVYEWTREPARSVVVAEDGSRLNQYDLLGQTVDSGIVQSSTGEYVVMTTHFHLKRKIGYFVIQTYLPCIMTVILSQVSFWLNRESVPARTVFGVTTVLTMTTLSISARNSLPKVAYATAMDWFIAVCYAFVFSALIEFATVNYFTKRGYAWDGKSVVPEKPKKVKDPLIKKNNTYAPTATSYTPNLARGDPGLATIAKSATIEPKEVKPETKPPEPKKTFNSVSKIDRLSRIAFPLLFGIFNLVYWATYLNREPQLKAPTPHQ
T1 sequence (P47870 whole entry): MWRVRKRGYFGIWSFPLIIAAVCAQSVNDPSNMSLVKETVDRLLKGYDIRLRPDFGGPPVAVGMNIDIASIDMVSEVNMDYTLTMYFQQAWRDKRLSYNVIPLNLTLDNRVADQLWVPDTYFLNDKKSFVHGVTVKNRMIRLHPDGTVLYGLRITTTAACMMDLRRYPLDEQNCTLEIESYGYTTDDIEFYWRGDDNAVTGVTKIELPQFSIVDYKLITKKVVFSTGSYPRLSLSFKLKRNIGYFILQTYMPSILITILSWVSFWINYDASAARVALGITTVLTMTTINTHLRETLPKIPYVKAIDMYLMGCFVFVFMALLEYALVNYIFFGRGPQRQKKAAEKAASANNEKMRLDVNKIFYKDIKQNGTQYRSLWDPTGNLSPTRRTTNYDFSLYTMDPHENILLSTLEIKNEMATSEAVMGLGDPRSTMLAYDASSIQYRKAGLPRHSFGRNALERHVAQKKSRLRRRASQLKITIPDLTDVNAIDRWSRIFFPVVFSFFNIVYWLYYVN
T1 sequence (P18507 whole entry): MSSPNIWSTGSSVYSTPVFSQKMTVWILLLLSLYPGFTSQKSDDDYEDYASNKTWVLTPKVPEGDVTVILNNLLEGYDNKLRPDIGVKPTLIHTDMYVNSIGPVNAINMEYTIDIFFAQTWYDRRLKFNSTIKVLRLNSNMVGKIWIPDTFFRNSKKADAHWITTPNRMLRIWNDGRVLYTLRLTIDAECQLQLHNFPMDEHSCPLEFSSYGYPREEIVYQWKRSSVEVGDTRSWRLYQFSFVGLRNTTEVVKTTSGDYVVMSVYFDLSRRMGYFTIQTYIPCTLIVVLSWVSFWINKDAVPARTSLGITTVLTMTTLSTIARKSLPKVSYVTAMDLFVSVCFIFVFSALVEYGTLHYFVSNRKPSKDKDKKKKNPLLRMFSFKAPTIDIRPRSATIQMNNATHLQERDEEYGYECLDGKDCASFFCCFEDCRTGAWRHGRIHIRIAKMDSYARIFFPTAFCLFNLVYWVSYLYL
Summary of the method: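 Xenopus oocytes injected with α1, β2, γ2L cRNAs (~1 ng each). Two-electrode voltage clamp at -70 mV in frog Ringer's, pH 7.4. GABA set to give about 5% of the maximal (1 mM GABA) current. Steroid stocks in DMSO diluted into Ringer's, DMSO 0.3%. Modulation is potentiation plus any direct steroid current, fitted to a four-parameter logistic. Mean ± SEM.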

| Structure (SMILES) | pIC50 [1] | PTZ protection (Mus musculus) [%] | Imax (Rattus norvegicus) [%] | Slope [2] | Efficacy [3] | pEC50 [4] |
| --- | --- | --- | --- | --- | --- | --- |
| CC(=O)[C@H]1CC[C@H]2[C@@H]3CC[C@@H]4C[C@@](O)(CCc5ccccc5)CC[C@]4(C)[C@H]3CC[C@]12C | 6.82 | 0 | 102 | – | – | – |
| CC(=O)[C@H]1CC[C@H]2[C@@H]3CC[C@@H]4C[C@@](O)(c5ccccc5)CC[C@]4(C)[C@H]3CC[C@]12C | 6.42 | 25 | 89 | – | – | – |
| COc1ccc(C#C[C@@]2(O)CC[C@@]3(C)[C@H](CC[C@@H]4[C@@H]3CC[C@]3(C)[C@@H](C(C)=O)CC[C@@H]43)C2)cc1OC | 6.54 | 13 | 102 | – | – | – |
| C#C[C@@]1(O)CC[C@@]2(C)[C@H](CC[C@@H]3[C@@H]2CC[C@]2(C)[C@@H](C(C)=O)CC[C@@H]32)C1 | 7.41 | – | – | – | – | – |
| CC(=O)[C@H]1CC[C@H]2[C@@H]3CC[C@@H]4C[C@@](O)(C#Cc5ccc6c(c5)OCO6)CC[C@]4(C)[C@H]3CC[C@]12C | 7.17 | 13 | 93 | – | – | – |
| CC(=O)[C@H]1CC[C@H]2[C@@H]3CC[C@@H]4C[C@@](O)(C#Cc5ccc(-c6ccccc6)cc5)CC[C@]4(C)[C@H]3CC[C@]12C | 7.27 | 0 | 90 | – | – | – |
| CC(=O)[C@H]1CC[C@H]2[C@@H]3CC[C@@H]4C[C@@](O)(C#Cc5ccc(N(C)C)cc5)CC[C@]4(C)[C@H]3CC[C@]12C | 7.40 | 50 | 78 | 1.1 | 0.76 | 7.74 |
| CC(=O)[C@H]1CC[C@H]2[C@@H]3CC[C@@H]4C[C@@](O)(Cc5ccccc5)CC[C@]4(C)[C@H]3CC[C@]12C | 6.96 | 38 | 101 | – | – | – |
| CC(=O)[C@H]1CC[C@H]2[C@@H]3CC[C@@H]4C[C@@](O)(C#Cc5cccc(O)c5)CC[C@]4(C)[C@H]3CC[C@]12C | 6.38 | 0 | 100 | – | – | – |
| CC(=O)[C@H]1CC[C@H]2[C@@H]3CC[C@@H]4C[C@@](O)(C#Cc5ccc([N+](=O)[O-])cc5)CC[C@]4(C)[C@H]3CC[C@]12C | 7.38 | 13 | 98 | – | – | – |
| CC(=O)[C@H]1CC[C@H]2[C@@H]3CC[C@@H]4C[C@](C)(O)CC[C@]4(C)[C@H]3CC[C@]12C | 7.43 | – | – | – | – | – |
| CC(=O)[C@H]1CC[C@H]2[C@@H]3CC[C@@H]4C[C@@](O)(C#Cc5ccc(C)cc5)CC[C@]4(C)[C@H]3CC[C@]12C | 7.08 | 50 | 84 | – | – | – |
| CC(=O)[C@H]1CC[C@H]2[C@@H]3CC[C@@H]4C[C@@](O)(C#Cc5ccc(C(=O)c6ccccc6)cc5)CC[C@]4(C)[C@H]3CC[C@]12C | 7.26 | 38 | 96 | – | – | – |
| CC(=O)[C@H]1CC[C@H]2[C@@H]3CC[C@@H]4C[C@@](O)(C#Cc5ccccc5)CC[C@]4(C)[C@H]3CC[C@]12C | 7.00 | 25 | 100 | – | – | – |
| CC(=O)[C@H]1CC[C@H]2[C@@H]3CC[C@@H]4C[C@@](O)(C#Cc5ccc(C(N)=O)cc5)CC[C@]4(C)[C@H]3CC[C@]12C | 5.74 | 13 | 96 | – | – | – |
| CC(=O)[C@H]1CC[C@H]2[C@@H]3CC[C@@H]4C[C@@](O)(C#Cc5ccc(C#N)cc5)CC[C@]4(C)[C@H]3CC[C@]12C | 7.22 | 44 | 85 | – | – | – |
| CC(=O)[C@H]1CC[C@H]2[C@@H]3CC[C@@H]4C[C@@](O)(C#Cc5ccc(Cl)cc5)CC[C@]4(C)[C@H]3CC[C@]12C | 7.15 | 0 | 88 | – | – | – |
| CC(=O)[C@H]1CC[C@H]2[C@@H]3CC[C@@H]4C[C@@](O)(CCCc5ccccc5)CC[C@]4(C)[C@H]3CC[C@]12C | 6.72 | 13 | 91 | – | – | – |
| COc1ccccc1C#C[C@@]1(O)CC[C@@]2(C)[C@H](CC[C@@H]3[C@@H]2CC[C@]2(C)[C@@H](C(C)=O)CC[C@@H]32)C1 | 6.77 | 0 | 89 | – | – | – |
| CCN(CC)C(=O)c1ccc(C#C[C@@]2(O)CC[C@@]3(C)[C@H](CC[C@@H]4[C@@H]3CC[C@]3(C)[C@@H](C(C)=O)CC[C@@H]43)C2)cc1 | 7.03 | 13 | 91 | – | – | – |
| CCOC(=O)c1ccc(C#C[C@@]2(O)CC[C@H]3[C@H](CC[C@@H]4[C@@H]3CC[C@]3(C)[C@@H](C(C)=O)CC[C@@H]43)C2)cc1 | 7.59 | 13 | 94 | – | – | – |
| CC(=O)[C@H]1CC[C@H]2[C@@H]3CC[C@@H]4C[C@@](O)(C#Cc5ccc(C(F)(F)F)cc5)CC[C@]4(C)[C@H]3CC[C@]12C | 7.25 | 0 | 88 | – | – | – |
| COc1ccc(C#C[C@@]2(O)CC[C@@]3(C)[C@H](CC[C@@H]4[C@@H]3CC[C@]3(C)[C@@H](C(C)=O)CC[C@@H]43)C2)cc1 | 7.38 | 25 | 84 | – | – | – |
| CC(=O)[C@H]1CC[C@H]2[C@@H]3CC[C@@H]4C[C@@](O)(C#Cc5ccc(O)cc5)CC[C@]4(C)[C@H]3CC[C@]12C | 5.64 | 0 | 100 | – | – | < 6.00 |
| CCOC(=O)c1ccc(C#C[C@@]2(O)CC[C@@]3(C)[C@H](CC[C@@H]4[C@@H]3CC[C@]3(C)[C@@H](C(C)=O)CC[C@@H]43)C2)cc1 | 7.92 | 19 | 97 | – | – | – |
